One block for each molecule: values may come before it.
Experiments:
[1] = molecular target: T1, Anoctamin-1 (Homo sapiens) (UniProt Q5XXA6); experiment: Inhibition of human ANO1 channel expressed in HEK293 cells at 10 uM incubated for 10 mins by FLIPR assay relative to control; format: cell-based
T1 sequence (whole entry): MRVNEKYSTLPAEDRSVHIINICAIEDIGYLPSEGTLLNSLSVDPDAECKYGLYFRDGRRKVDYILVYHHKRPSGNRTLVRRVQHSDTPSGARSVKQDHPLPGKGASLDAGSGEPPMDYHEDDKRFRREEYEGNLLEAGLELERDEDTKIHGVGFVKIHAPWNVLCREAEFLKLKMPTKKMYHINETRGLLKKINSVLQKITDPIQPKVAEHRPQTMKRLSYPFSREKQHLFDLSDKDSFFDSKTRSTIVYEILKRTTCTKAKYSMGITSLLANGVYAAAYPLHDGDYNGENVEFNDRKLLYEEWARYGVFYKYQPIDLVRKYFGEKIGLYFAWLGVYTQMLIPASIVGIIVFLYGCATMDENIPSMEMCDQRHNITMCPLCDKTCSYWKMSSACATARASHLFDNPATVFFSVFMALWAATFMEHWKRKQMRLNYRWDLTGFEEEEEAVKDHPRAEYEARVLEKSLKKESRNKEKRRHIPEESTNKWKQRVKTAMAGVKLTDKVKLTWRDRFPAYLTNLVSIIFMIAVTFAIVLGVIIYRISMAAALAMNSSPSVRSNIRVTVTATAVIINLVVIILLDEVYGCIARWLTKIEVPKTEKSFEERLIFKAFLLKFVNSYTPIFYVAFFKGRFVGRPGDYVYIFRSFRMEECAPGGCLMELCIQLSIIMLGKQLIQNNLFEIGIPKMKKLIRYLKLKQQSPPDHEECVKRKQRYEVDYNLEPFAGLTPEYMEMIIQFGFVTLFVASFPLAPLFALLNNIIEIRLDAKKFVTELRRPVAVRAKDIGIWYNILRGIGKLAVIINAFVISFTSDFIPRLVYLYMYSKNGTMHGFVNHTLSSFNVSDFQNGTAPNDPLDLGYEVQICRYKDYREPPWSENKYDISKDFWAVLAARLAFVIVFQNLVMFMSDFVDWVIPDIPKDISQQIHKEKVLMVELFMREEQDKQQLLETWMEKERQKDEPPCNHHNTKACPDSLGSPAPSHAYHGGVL
Procedure, shortened: (§1)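 HEK293 cells expressing human ANO1, 50,000 cells/well, plated overnight. Loaded with FLIPR Red membrane-potential dye in HEPES-buffered saline (pH 7.4) for 40-60 min at room temperature. Compound added for 10 min at room temperature, final DMSO 0.5%.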

Anoctamin-1 [2] = molecular target: T2, Anoctamin-1 (Mus musculus, UniProt Q8BHY3); experiment: Inhibition of GFP-fused mouse ANO1 channel expressed in HEK293A cells assessed as inhibition of ATP-induced channel current amplitude at membrane potential of +80 mV by patch clamp electrophysiology assay; format: cell-based, HEK293-A
T2 sequence (Q8BHY3 whole entry): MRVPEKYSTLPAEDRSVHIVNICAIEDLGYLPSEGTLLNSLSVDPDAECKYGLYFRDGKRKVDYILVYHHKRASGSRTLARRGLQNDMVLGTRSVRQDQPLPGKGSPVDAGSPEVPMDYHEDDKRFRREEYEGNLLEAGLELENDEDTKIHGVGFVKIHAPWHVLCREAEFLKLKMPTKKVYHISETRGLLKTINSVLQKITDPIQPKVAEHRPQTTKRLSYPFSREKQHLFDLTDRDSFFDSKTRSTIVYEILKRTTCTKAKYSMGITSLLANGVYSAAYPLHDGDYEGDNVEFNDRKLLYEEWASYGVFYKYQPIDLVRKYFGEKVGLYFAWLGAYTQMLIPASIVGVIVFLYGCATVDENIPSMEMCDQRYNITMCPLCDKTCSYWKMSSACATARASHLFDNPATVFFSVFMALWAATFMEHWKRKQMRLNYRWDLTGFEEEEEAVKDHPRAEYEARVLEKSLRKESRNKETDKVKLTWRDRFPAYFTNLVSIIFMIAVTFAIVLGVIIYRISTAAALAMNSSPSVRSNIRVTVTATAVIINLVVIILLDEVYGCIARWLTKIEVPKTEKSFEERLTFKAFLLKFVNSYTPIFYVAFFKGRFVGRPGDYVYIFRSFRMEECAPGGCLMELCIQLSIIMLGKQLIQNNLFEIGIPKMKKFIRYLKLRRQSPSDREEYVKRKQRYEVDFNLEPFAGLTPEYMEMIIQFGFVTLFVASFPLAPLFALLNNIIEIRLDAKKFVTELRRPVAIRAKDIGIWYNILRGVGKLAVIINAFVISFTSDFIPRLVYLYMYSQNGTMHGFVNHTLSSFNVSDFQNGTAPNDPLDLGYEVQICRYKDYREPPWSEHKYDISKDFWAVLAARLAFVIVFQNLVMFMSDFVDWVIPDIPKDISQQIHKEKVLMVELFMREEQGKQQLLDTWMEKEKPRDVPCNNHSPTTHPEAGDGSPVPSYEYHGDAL
Procedure, shortened: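 Whole-cell recording at room temperature in HEK293A cells transfected with GFP-mANO1, GFP-mANO2 or GFP-mTTYH1. 1 s ramps from +80 to -80 mV, holding potential -10 mV. For ANO1/ANO2: pipette CsCl 146 mM with Ca-EGTA-NMDG, pH 7.3; bath NaCl-based, pH 7.3. For TTYH1: Tris-aspartate pipette (pH 7.2) and Tris-HCl bath (pH 7.4), with […] and BaCl2 added to block K+ channels, and hypotonic (220 mOsm/kg) bath. Washout recordings assessed reversibility.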

U-87 MG [3] = experiment: Antiproliferative activity against human U87MG cells overexpressing ANO1 assessed as reduction in cell viability measured after 72 hrs by Celltiter-glo assay; format: functional, U-87MG ATCC
Procedure, shortened: (§2)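 5.0×10^3 cells/well seeded, overnight, then compounds added as 1:4 serial dilutions in DMSO; viability read after 72 h with CellTiter-Glo luminescence. GI50 from fitted dose-response curves; triplicate wells, SD from three independent experiments. DMEM for U251 and U138, MEM for U87MG, both with 10% FBS and pen/strep, 37 °C, 5% CO2.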

Anoctamin-1 [4] = molecular target: T3, Anoctamin-1 (Homo sapiens, UniProt Q5XXA6); experiment: Inhibition of human ANO1 channel expressed in HEK293 cells incubated for 10 mins by FLIPR assay; format: cell-based; procedure, shortened: as §1
T3 sequence (Q5XXA6 whole entry): T1 sequence (whole entry)

U138-MG [5] = experiment: Antiproliferative activity against human U138 cells overexpressing ANO1 assessed as reduction in cell viability measured after 72 hrs by Celltiter-glo assay; format: functional; procedure, shortened: as §2
U-251 = experiment: Antiproliferative activity against human U251 cells overexpressing ANO1 assessed as reduction in cell viability measured after 72 hrs by Celltiter-glo assay; format: functional; procedure, shortened: as §2
[6] = Antiproliferative activity against mouse primary astrocytes assessed as reduction in cell viability at 100 uM measured after 72 hrs by Celltiter-Glo luminescent assay; format: cell-based, Astrocyte
Procedure, shortened: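 Primary astrocytes isolated from adult mouse brain by a previously reported method. 5.0×10^3 cells/well, compound as 1:4 serial DMSO dilutions, CellTiter-Glo viability at 72 h.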

U-87 MG [7] = experiment: Antiproliferative activity against human U87MG cells overexpressing ANO1 assessed as reduction in cell viability at 100 uM measured after 72 hrs by Celltiter-glo assay; format: functional, U-87MG ATCC; procedure, shortened: as §2
U138-MG [8] = experiment: Antiproliferative activity against human U138 cells overexpressing ANO1 assessed as reduction in cell viability at 100 uM measured after 72 hrs by Celltiter-glo assay; format: functional; procedure, shortened: as §2

Structure (SMILES): NC(=O)c1c(N)sc2c1CCC2
inhibition [1]: 15.4%

Structure (SMILES): CC(C)(C)C(=O)Nc1sc2c(c1C(N)=O)CCC2
inhibition [1]: 12.5%

Structure (SMILES): NC(=O)c1c(NC(=S)NC(=O)c2ccc(C(F)(F)F)cc2)sc2c1CCC2
inhibition [1]: < 10%

Structure (SMILES): NC(=O)c1ccsc1N
inhibition [1]: < 10%

Structure (SMILES): NC(=O)c1ccsc1NC(=O)c1ccco1
inhibition [1]: 39.5%

Structure (SMILES): NC(=O)c1c(NC(=O)c2ccco2)sc2c1CCC2
inhibition [1]: 51.5%

Structure (SMILES): CC(C)(C)C(=O)Nc1sccc1C(N)=O
inhibition [1]: < 10%

Structure (SMILES): CC(C)(C)C1CCc2c(sc(N)c2C(N)=O)C1 (stereo not given)
IC50 (Anoctamin-1 [2]): 2.5 µM
IC50 (Anoctamin-1 [4]): 2.95 µM
inhibition at 72 h, 100 µM [6]: < 50%
inhibition [1]: 80.1%
inhibition at 100 µM (U-87 MG [7]): < 50%
inhibition at 100 µM (U138-MG [8]): < 50%
GI50 (U-251): 83.2 µM

Structure (SMILES): NC(=O)c1c(NC(=S)NC(=O)c2ccc3c(c2)OCO3)sc2c1CCC2
inhibition [1]: 16.3%

Now from value to molecule, other results behind:

inhibition [1]: < 10%
Structure (SMILES): NC(=O)c1c(NC(=O)c2ccccc2)sc2c1CCC2

inhibition [1]: 26.7%
Structure (SMILES): NC(=O)c1c(NC(=S)NC(=O)c2cccc(C(F)(F)F)c2)sc2c1CCC2

inhibition [1]: < 10%
Structure (SMILES): NC(=O)c1c(NC(=S)NC(=O)c2cccc(Cl)c2)sc2c1CCC2

inhibition [1]: 46.1%
Structure (SMILES): COc1cc(OC)cc(C(=O)NC(=S)Nc2sc3c(c2C(N)=O)CCC3)c1

IC50 (Anoctamin-1 [2]): 0.03 µM
Structure (SMILES): COc1ccccc1/C=N/NC(=O)COc1ccc(Cl)cc1C

GI50 (U-87 MG [3]): 26 µM
IC50 (Anoctamin-1 [2]): 2.63 µM
IC50 (Anoctamin-1 [4]): 2.83 µM
inhibition [1]: 70.5%
GI50 (U-251): 24.4 µM
Structure (SMILES): NC(=O)c1c(NC(=S)NC(=O)c2ccccc2)sc2c1CCC2
GI50 (U138-MG [5]): 17.1 µM

IC50 (Anoctamin-1 [2]): 3.12 µM
IC50 (Anoctamin-1 [4]): 2.29 µM
inhibition [1]: 76.7%
GI50 (U-251): 94.6 µM
Structure (SMILES): NC(=O)c1c(NC(=S)NC(=O)c2ccccc2Cl)sc2c1CCC2
inhibition at 72 h, 100 µM [6]: < 50%
inhibition at 100 µM (U-87 MG [7]): < 50%
inhibition at 100 µM (U138-MG [8]): < 50%

GI50 (U-87 MG [3]): 82.4 µM
IC50 (Anoctamin-1 [2]): 5.66 µM
IC50 (Anoctamin-1 [4]): 3.09 µM
inhibition [1]: 70.3%
GI50 (U-251): 70.2 µM
Structure (SMILES): CC(C)(C)C1CCc2c(sc(NC(=S)NC(=O)c3ccccc3)c2C(N)=O)C1 (stereo not given)
inhibition at 72 h, 100 µM [6]: < 50%
inhibition at 100 µM (U138-MG [8]): < 50%
